From ChEMBL document CHEMBL3046804, “Synthesis and fungicidal activity of novel 3-(substituted/unsubstituted phenylselenonyl)-1-ribosyl/deoxyribosyl-1H-1,2,4-triazole” (2012) come the findings set out here.

As usually defined, the inhibition is the change of the read-out against control, counted positive when it falls.

Holding throughout (format): functional
In test [1] the test system is Fusarium oxysporum. The experiment in a line: Fungitoxicity against Fusarium oxysporum assessed as inhibition of mycelia growth at 28 +/- 1 degC at 10 ug/mL for 96 hr by poisoned food technique. An outline of the steps:
(§1)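 Poisoned food technique in Czapek's agar dishes, with test compound incorporated at 10, 100 or 1000 μg/mL. Fungus inoculated at the dish centre and incubated 96 h at 28 ± 1 °C. Percent inhibition = 100 × (mean hyphal diameter in control − mean hyphal diameter in test) / mean hyphal diameter in control. Three replicate assays per treatment and six replicate controls. Griseofulvin and Dithane M-45 served as standards.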

Test [2] concerns Penicillium citrinum. The experiment in a line: Fungitoxicity against Penicillium citrinum assessed as inhibition of mycelia growth at 28 +/- 1 degC at 10 ug/mL for 96 hr by poisoned food technique. An outline of the steps: as §1
Test [3] concerns Penicillium citrinum. The experiment in a line: Fungitoxicity against Penicillium citrinum assessed as inhibition of mycelia growth at 28 +/- 1 degC at 1000 ug/mL for 96 hr by poisoned food technique. The procedure, abridged:
as §1

For test [4], the system named is Fusarium oxysporum. The experiment in a line: Fungitoxicity against Fusarium oxysporum assessed as inhibition of mycelia growth at 28 +/- 1 degC at 100 ug/mL for 96 hr by poisoned food technique. An outline of the steps:
as §1

Test [5] deals with Penicillium citrinum. The experiment in a line: Fungitoxicity against Penicillium citrinum assessed as inhibition of mycelia growth at 28 +/- 1 degC at 100 ug/mL for 96 hr by poisoned food technique. The procedure, abridged:
as §1

The test system of test [6] is Fusarium oxysporum. The experiment in a line: Fungitoxicity against Fusarium oxysporum assessed as inhibition of mycelia growth at 28 +/- 1 degC at 1000 ug/mL for 96 hr by poisoned food technique. The procedure, abridged:
as §1

On to `O=[Se](=O)(c1ccccc1)c1ncn([C@@H]2O[C@H](CO)[C@@H](O)[C@H]2O)n1`, for which the inhibition at 10 µg/mL in the test with Fusarium oxysporum [1] came to 50%; with Penicillium citrinum [2] it was 35%. Also, the figures for the inhibition at 1000 µg/mL with Penicillium citrinum [3] and in the test on Fusarium oxysporum [6] were 89% and 82%, respectively. Also, the inhibition at 100 µg/mL came to 65% in the test on Fusarium oxysporum [4] and 42% with Penicillium citrinum [5].
With `CC(=O)OC[C@H]1O[C@@H](n2cnc([Se](=O)(=O)c3ccc(C)cc3)n2)C[C@@H]1OC(C)=O`, the inhibition at 10 µg/mL was 26% in the test with Fusarium oxysporum [1] and 17% in the test with Penicillium citrinum [2]. The results for the inhibition at 1000 µg/mL with Penicillium citrinum [3] and with Fusarium oxysporum [6] were 42% and 45%, respectively. Moreover, the inhibition at 100 µg/mL in the test on Fusarium oxysporum [4] stood at 35%; in the test with Penicillium citrinum [5] it was 31%.
Turning to `CC(=O)OC[C@H]1O[C@@H](n2cnc([Se](=O)(=O)c3ccc(Cl)cc3)n2)C[C@@H]1OC(C)=O`, the inhibition at 10 µg/mL in the test with Fusarium oxysporum [1] was 15%; in the test on Penicillium citrinum [2] it was 16%. The inhibition at 1000 µg/mL turned out to be 51% with Penicillium citrinum [3] and 54% in the test on Fusarium oxysporum [6]. Also, the inhibition at 100 µg/mL with Fusarium oxysporum [4] turned out to be 26%; in the test on Penicillium citrinum [5] it was 35%.
With `CC(=O)OC[C@H]1O[C@@H](n2cnc([Se](=O)(=O)c3ccc([N+](=O)[O-])cc3)n2)C[C@@H]1OC(C)=O`, the inhibition at 10 µg/mL was found to be 16% in the test with Fusarium oxysporum [1] and 18% with Penicillium citrinum [2]. The figures for the inhibition at 1000 µg/mL in the test with Penicillium citrinum [3] and with Fusarium oxysporum [6] were 51% and 54%, respectively. Moreover, the values for the inhibition at 100 µg/mL in the test on Fusarium oxysporum [4] and in the test on Penicillium citrinum [5] were 28% and 34%, respectively.
Regarding `COc1ccc([Se](=O)(=O)c2ncn([C@@H]3O[C@H](CO)[C@@H](O)[C@H]3O)n2)cc1`, the inhibition at 10 µg/mL in the test with Fusarium oxysporum [1] stood at 55%; in the test on Penicillium citrinum [2], 39%. For the same compound, the inhibition at 1000 µg/mL with Penicillium citrinum [3] is 99%; in the test with Fusarium oxysporum [6], 100%. Further, the inhibition at 100 µg/mL with Fusarium oxysporum [4] came to 68%; in the test with Penicillium citrinum [5] it was 49%.
Regarding `Cc1ccc([Se](=O)(=O)c2ncn([C@@H]3O[C@H](CO)[C@@H](O)[C@H]3O)n2)cc1`, the inhibition at 10 µg/mL is 62% in the test with Fusarium oxysporum [1] and 69% in the test on Penicillium citrinum [2]. The inhibition at 1000 µg/mL was determined as 80% in the test on Penicillium citrinum [3] and 88% in the test with Fusarium oxysporum [6]. For the same compound, the inhibition at 100 µg/mL in the test with Fusarium oxysporum [4] stood at 80%; in the test with Penicillium citrinum [5], 78%.
As to `O=[Se](=O)(c1ccc(Cl)cc1)c1ncn([C@@H]2O[C@H](CO)[C@@H](O)[C@H]2O)n1`, the inhibition at 10 µg/mL in the test on Fusarium oxysporum [1] came to 44%; in the test on Penicillium citrinum [2] it was 36%. Also, the inhibition at 1000 µg/mL in the test on Penicillium citrinum [3] was 97%; in the test on Fusarium oxysporum [6] it was 100%. For the same compound, the results for the inhibition at 100 µg/mL with Fusarium oxysporum [4] and in the test with Penicillium citrinum [5] were 72% and 65%, respectively.
For the compound `O=[N+]([O-])c1ccc([Se](=O)(=O)c2ncn([C@@H]3O[C@H](CO)[C@@H](O)[C@H]3O)n2)cc1`, the inhibition at 10 µg/mL with Fusarium oxysporum [1] is 35%; in the test on Penicillium citrinum [2], 37%. The inhibition at 1000 µg/mL in the test on Penicillium citrinum [3] came out at 86%; with Fusarium oxysporum [6], 81%. In addition, the results for the inhibition at 100 µg/mL with Fusarium oxysporum [4] and in the test with Penicillium citrinum [5] were 48% and 59%, respectively.
`O=[Se](=O)(c1ccccc1)c1ncn([C@H]2C[C@H](O)[C@@H](CO)O2)n1`: the inhibition at 10 µg/mL was 33% with Fusarium oxysporum [1] and 65% with Penicillium citrinum [2]. Also, the inhibition at 1000 µg/mL in the test with Penicillium citrinum [3] was found to be 81%; with Fusarium oxysporum [6], 77%. Further, the inhibition at 100 µg/mL with Fusarium oxysporum [4] stood at 42%; with Penicillium citrinum [5], 74%.
Regarding `COc1ccc([Se](=O)(=O)c2ncn([C@H]3C[C@H](O)[C@@H](CO)O3)n2)cc1`, the inhibition at 10 µg/mL in the test on Fusarium oxysporum [1] is 65%; with Penicillium citrinum [2], 42%. In addition, the inhibition at 1000 µg/mL in the test with Penicillium citrinum [3] is 76%; in the test on Fusarium oxysporum [6], 91%. Also, the inhibition at 100 µg/mL in the test on Fusarium oxysporum [4] is 76%; in the test on Penicillium citrinum [5], 48%.
Regarding `Cc1ccc([Se](=O)(=O)c2ncn([C@H]3C[C@H](O)[C@@H](CO)O3)n2)cc1`, the inhibition at 10 µg/mL with Fusarium oxysporum [1] was found to be 61%; in the test with Penicillium citrinum [2], 67%. Also, the inhibition at 1000 µg/mL came to 80% in the test with Penicillium citrinum [3] and 81% with Fusarium oxysporum [6]. In addition, the values for the inhibition at 100 µg/mL with Fusarium oxysporum [4] and in the test with Penicillium citrinum [5] were 75% and 74%, respectively.
Consider `O=[Se](=O)(c1ccc(Cl)cc1)c1ncn([C@H]2C[C@H](O)[C@@H](CO)O2)n1`, for which the results for the inhibition at 10 µg/mL with Fusarium oxysporum [1] and with Penicillium citrinum [2] were 32% and 31%, respectively. Moreover, the inhibition at 1000 µg/mL with Penicillium citrinum [3] stood at 75%; in the test on Fusarium oxysporum [6] it was 81%. Further, the values for the inhibition at 100 µg/mL in the test on Fusarium oxysporum [4] and in the test with Penicillium citrinum [5] were 56% and 65%, respectively.
Consider `O=[N+]([O-])c1ccc([Se](=O)(=O)c2ncn([C@H]3C[C@H](O)[C@@H](CO)O3)n2)cc1`, for which the inhibition at 10 µg/mL is 41% with Fusarium oxysporum [1] and 33% with Penicillium citrinum [2]. Moreover, the inhibition at 1000 µg/mL in the test with Penicillium citrinum [3] stood at 87%; in the test on Fusarium oxysporum [6], 82%. Moreover, the values for the inhibition at 100 µg/mL in the test on Fusarium oxysporum [4] and with Penicillium citrinum [5] were 60% and 63%, respectively.
On to `CC(=O)OC[C@H]1O[C@@H](n2cnc([Se](=O)(=O)c3ccccc3)n2)[C@H](OC(C)=O)[C@@H]1OC(C)=O`, for which the inhibition at 10 µg/mL in the test on Fusarium oxysporum [1] was 15%; with Penicillium citrinum [2], 12%. The inhibition at 1000 µg/mL with Penicillium citrinum [3] was found to be 38%; with Fusarium oxysporum [6], 41%. Also, the inhibition at 100 µg/mL with Fusarium oxysporum [4] amounted to 32%; with Penicillium citrinum [5], 30%.
Regarding `COc1ccc([Se](=O)(=O)c2ncn([C@@H]3O[C@H](COC(C)=O)[C@@H](OC(C)=O)[C@H]3OC(C)=O)n2)cc1`, the values for the inhibition at 10 µg/mL with Fusarium oxysporum [1] and with Penicillium citrinum [2] were 16% and 17%, respectively. Moreover, the inhibition at 1000 µg/mL in the test with Penicillium citrinum [3] was determined as 47%; in the test on Fusarium oxysporum [6] it was 53%. Further, the inhibition at 100 µg/mL was 44% with Fusarium oxysporum [4] and 32% in the test with Penicillium citrinum [5].
Regarding `CC(=O)OC[C@H]1O[C@@H](n2cnc([Se](=O)(=O)c3ccc(C)cc3)n2)[C@H](OC(C)=O)[C@@H]1OC(C)=O`, the inhibition at 10 µg/mL was 17% in the test on Fusarium oxysporum [1] and 21% with Penicillium citrinum [2]. For the same compound, the inhibition at 1000 µg/mL in the test with Penicillium citrinum [3] came out at 51%; with Fusarium oxysporum [6] it was 52%. In addition, the values for the inhibition at 100 µg/mL in the test on Fusarium oxysporum [4] and in the test on Penicillium citrinum [5] were 37% and 42%, respectively.
As to `CC(=O)OC[C@H]1O[C@@H](n2cnc([Se](=O)(=O)c3ccc(Cl)cc3)n2)[C@H](OC(C)=O)[C@@H]1OC(C)=O`, the inhibition at 10 µg/mL in the test on Fusarium oxysporum [1] stood at 14%; with Penicillium citrinum [2], 22%. For the same compound, the inhibition at 1000 µg/mL in the test with Penicillium citrinum [3] amounted to 53%; with Fusarium oxysporum [6], 55%. The inhibition at 100 µg/mL in the test on Fusarium oxysporum [4] was found to be 29%; with Penicillium citrinum [5], 39%.
As to `CC(=O)OC[C@H]1O[C@@H](n2cnc([Se](=O)(=O)c3ccc([N+](=O)[O-])cc3)n2)[C@H](OC(C)=O)[C@@H]1OC(C)=O`, the inhibition at 10 µg/mL amounted to 30% in the test on Fusarium oxysporum [1] and 24% in the test on Penicillium citrinum [2]. Moreover, the inhibition at 1000 µg/mL in the test on Penicillium citrinum [3] is 62%; with Fusarium oxysporum [6] it was 65%. In addition, the inhibition at 100 µg/mL came to 55% with Fusarium oxysporum [4] and 41% in the test with Penicillium citrinum [5].
Regarding `CC(=O)OC[C@H]1O[C@@H](n2cnc([Se](=O)(=O)c3ccccc3)n2)C[C@@H]1OC(C)=O`, the figures for the inhibition at 10 µg/mL in the test with Fusarium oxysporum [1] and in the test on Penicillium citrinum [2] were 25% and 23%, respectively. For the same compound, the inhibition at 1000 µg/mL was determined as 42% in the test with Penicillium citrinum [3] and 45% with Fusarium oxysporum [6]. The results for the inhibition at 100 µg/mL in the test with Fusarium oxysporum [4] and in the test on Penicillium citrinum [5] were 33% and 32%, respectively.
On to `COc1ccc([Se](=O)(=O)c2ncn([C@H]3C[C@H](OC(C)=O)[C@@H](COC(C)=O)O3)n2)cc1`, for which the inhibition at 10 µg/mL in the test with Fusarium oxysporum [1] is 17%; in the test on Penicillium citrinum [2], 24%. In addition, the inhibition at 1000 µg/mL with Penicillium citrinum [3] stood at 64%; in the test on Fusarium oxysporum [6], 65%. For the same compound, the inhibition at 100 µg/mL amounted to 25% in the test on Fusarium oxysporum [4] and 35% in the test on Penicillium citrinum [5].
Turning to `COC1=CC(=O)C[C@@H](C)[C@]12Oc1c(Cl)c(OC)cc(OC)c1C2=O` [GRISEOFULVIN], the results for the inhibition at 10 µg/mL in the test with Fusarium oxysporum [1] and in the test with Penicillium citrinum [2] were 91% and 90%, respectively. The inhibition at 1000 µg/mL in the test with Penicillium citrinum [3] and with Fusarium oxysporum [6] was 100% throughout. Also, the inhibition at 100 µg/mL turned out to be 95% in the test on Fusarium oxysporum [4] and 94% in the test on Penicillium citrinum [5].
